The values that follow come from ChEMBL document CHEMBL1153427, “1-Sulfonyl-4-acylpiperazines as selective cannabinoid-1 receptor (CB1R) inverse agonists for the treatment of obesity” (J Med Chem, 2009).

A short description of data set [1]: Half life in rhesus monkey. It counts as ADME, organism-based, Macaca mulatta. Particulars: in vivo.
Data set [2] addresses T1, Cytochrome P450 2C8 (Homo sapiens, UniProt P10632).
T1 sequence (P10632 whole entry): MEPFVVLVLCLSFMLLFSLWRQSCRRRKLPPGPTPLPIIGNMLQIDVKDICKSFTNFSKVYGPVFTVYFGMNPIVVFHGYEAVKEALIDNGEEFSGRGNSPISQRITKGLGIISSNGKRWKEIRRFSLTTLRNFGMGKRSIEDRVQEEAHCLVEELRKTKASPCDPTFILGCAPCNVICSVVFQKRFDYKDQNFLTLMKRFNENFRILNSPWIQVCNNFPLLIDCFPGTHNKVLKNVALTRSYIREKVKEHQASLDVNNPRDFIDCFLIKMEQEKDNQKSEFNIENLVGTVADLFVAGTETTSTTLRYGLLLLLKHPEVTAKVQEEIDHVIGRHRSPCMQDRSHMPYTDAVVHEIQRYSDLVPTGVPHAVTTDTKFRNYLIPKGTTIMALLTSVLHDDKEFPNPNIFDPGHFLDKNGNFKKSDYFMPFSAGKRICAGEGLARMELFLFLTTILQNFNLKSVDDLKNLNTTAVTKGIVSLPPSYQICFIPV
Put plainly: Inhibition of CYP2C8. It counts as ADME.

Data set [3] can be described thus: Half life in Sprague-Dawley rat at 1 mg/kg, iv and 2 mg/kg, po. It counts as ADME, organism-based. Particulars: in vivo. The essentials:
(§1)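 Male Sprague-Dawley rats received 1 mpk intravenously or 2 mpk orally. Blood was drawn at various time points into lithium heparin and centrifuged, and plasma was stored at -70 °C. Plasma was extracted by protein precipitation and analysed by LC-MS/MS.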

Data set [4] is described as follows: Cmax in dog. It counts as ADME, organism-based, Canis lupus familiaris. Particulars: in vivo.
Data set [5] is described as follows: Cmax in rhesus monkey. Particulars: in vivo. It counts as ADME, organism-based, Macaca mulatta.
The nature of data set [6]: Volume of distribution at steady state in dog. The conditions noted are these: in vivo, read-out: Vdss. It counts as ADME, organism-based, Canis lupus familiaris.
In data set [7] the target is Cytochrome P450 2C9 (Homo sapiens, UniProt P11712). Put plainly: Inhibition of CYP2C9. It counts as ADME.
Chain of Cytochrome P450 2C9 (P11712 whole entry): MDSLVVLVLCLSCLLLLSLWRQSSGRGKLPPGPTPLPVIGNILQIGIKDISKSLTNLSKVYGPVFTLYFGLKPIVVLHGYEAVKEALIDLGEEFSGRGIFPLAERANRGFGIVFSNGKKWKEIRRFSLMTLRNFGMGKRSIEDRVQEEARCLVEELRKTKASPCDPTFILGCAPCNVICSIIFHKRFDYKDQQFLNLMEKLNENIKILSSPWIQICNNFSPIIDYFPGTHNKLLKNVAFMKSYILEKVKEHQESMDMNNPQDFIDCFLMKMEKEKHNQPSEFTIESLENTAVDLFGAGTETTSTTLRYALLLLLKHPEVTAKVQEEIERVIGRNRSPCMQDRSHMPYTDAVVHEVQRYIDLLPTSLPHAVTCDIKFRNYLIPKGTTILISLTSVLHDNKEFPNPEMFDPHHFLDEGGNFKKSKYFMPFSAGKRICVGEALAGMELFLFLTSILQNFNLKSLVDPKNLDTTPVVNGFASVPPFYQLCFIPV
A short description of data set [8]: Bioavailability in dog. It counts as ADME, organism-based, Canis lupus familiaris. The conditions noted are these: in vivo.
Data set [9] in a line: Volume of distribution at steady state in Sprague-Dawley rat at 1 mg/kg, iv and 2 mg/kg, po. It counts as ADME, organism-based. Particulars: in vivo, read-out: Vdss. The essentials:
as §1

Data set [10] in a line: Bioavailability in Sprague-Dawley rat at 1 mg/kg, iv and 2 mg/kg, po. Particulars: in vivo. It counts as ADME, organism-based. The essentials:
as §1

The nature of data set [11]: Oral bioavailability in rhesus monkey. It counts as ADME, organism-based, Macaca mulatta. Particulars: in vivo.
The species named for data set [12] is Rattus norvegicus. Briefly: Reduction of overnight food intake in diet induced obese Sprague-Dawley rat assessed as minimal effective dose. It counts as functional. The conditions noted are these: feed or water, read-out: MED. In a few lines:
(§2)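 Male DIO rats were acclimated at least 3 days in an automated food-intake system, where computer-linked balances logged grams of food eaten every 5 min. They were fed milled MHF diet throughout. Compound or vehicle (10% Tween-80 in water) was given by oral gavage 1 h before dark-cycle onset. Overnight food intake and body-weight change were measured against vehicle, with significance set at P < 0.05.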

Data set [13] can be described thus: Volume of distribution at steady state in rhesus monkey. It counts as ADME, organism-based, Macaca mulatta. Particulars: in vivo, read-out: Vdss.
The nature of data set [14]: Ratio of drug level in brain to plasma in Sprague-Dawley rat at 1 mg/kg, iv and 2 mg/kg, po after 4 hrs. It counts as ADME, organism-based.
Data set [15] in a line: Plasma clearance in rhesus monkey. It counts as ADME, organism-based, Macaca mulatta.
Data set [16] can be described thus: Half life in dog. The conditions noted are these: in vivo. It counts as ADME, organism-based, Canis lupus familiaris.
In data set [17] the test system is Rattus norvegicus. Put plainly: Reduction of body weight in diet induced obese Sprague-Dawley rat at 3 mg/kg, po. It counts as functional. The essentials:
as §2

In data set [18] the target is Cannabinoid receptor 1 (Homo sapiens, UniProt P21554). Put plainly: Displacement of [3H]CP-55940 from human recombinant CB1R expressed in CHO cells. It counts as cell-based. The essentials: (§3)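 Radioligand competition used 0.5 nM [³H]CP55940 with recombinant human CB1R-CHO or CB2R-CHO membranes. Bound and free ligand were separated by filtration, and IC₅₀ came from nonlinear curve fitting.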
Chain of Cannabinoid receptor 1 (P21554 whole entry): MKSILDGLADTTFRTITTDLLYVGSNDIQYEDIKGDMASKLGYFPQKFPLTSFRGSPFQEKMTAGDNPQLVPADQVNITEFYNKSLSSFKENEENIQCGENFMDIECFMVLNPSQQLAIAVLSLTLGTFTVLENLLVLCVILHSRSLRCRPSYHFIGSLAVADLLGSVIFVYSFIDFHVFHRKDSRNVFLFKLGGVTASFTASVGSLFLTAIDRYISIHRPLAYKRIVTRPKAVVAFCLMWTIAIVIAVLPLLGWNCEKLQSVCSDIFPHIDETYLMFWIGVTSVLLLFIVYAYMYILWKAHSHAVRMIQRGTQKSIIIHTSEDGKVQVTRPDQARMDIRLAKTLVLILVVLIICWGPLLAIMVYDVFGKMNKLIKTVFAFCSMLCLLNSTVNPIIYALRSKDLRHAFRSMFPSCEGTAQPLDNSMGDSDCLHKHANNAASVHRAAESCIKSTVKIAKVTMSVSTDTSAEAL
A general note: Displacement assays read how much labelled ligand stays bound in the presence of the test substance.

Data set [19] in a line: Plasma clearance in Sprague-Dawley rat at 1 mg/kg, iv and 2 mg/kg, po. It counts as ADME, organism-based. The essentials: as §1
Data set [20] has as its target Cannabinoid receptor 2 (Homo sapiens, UniProt P34972). Briefly: Displacement of [3H]CP-55940 from human recombinant CB2R expressed in CHO cells. It counts as cell-based. In a few lines:
as §3

The target in data set [21] is Cytochrome P450 3A4 (Homo sapiens, UniProt P08684). Briefly: Inhibition of CYP3A4. It counts as ADME.
Chain of Cytochrome P450 3A4 (P08684 whole entry): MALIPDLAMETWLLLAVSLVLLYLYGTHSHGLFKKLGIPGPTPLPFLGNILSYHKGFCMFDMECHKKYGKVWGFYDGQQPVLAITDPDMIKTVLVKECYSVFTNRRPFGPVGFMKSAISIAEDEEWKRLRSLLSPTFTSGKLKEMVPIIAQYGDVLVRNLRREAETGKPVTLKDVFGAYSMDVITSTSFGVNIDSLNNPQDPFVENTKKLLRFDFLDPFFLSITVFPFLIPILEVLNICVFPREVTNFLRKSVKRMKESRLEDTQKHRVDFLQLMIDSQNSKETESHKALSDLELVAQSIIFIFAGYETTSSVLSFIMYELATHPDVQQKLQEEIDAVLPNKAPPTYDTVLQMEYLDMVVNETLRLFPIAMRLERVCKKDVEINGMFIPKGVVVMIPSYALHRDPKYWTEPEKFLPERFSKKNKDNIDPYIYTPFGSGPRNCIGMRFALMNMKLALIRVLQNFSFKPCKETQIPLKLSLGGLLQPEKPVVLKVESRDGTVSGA
A short description of data set [22]: Cmax in Sprague-Dawley rat at 1 mg/kg, iv and 2 mg/kg, po. It counts as ADME, organism-based. The conditions noted are these: in vivo. In a few lines: as §1
A short description of data set [23]: Plasma clearance in dog. It counts as ADME, organism-based, Canis lupus familiaris.

Chain of Cannabinoid receptor 2 (P34972 whole entry): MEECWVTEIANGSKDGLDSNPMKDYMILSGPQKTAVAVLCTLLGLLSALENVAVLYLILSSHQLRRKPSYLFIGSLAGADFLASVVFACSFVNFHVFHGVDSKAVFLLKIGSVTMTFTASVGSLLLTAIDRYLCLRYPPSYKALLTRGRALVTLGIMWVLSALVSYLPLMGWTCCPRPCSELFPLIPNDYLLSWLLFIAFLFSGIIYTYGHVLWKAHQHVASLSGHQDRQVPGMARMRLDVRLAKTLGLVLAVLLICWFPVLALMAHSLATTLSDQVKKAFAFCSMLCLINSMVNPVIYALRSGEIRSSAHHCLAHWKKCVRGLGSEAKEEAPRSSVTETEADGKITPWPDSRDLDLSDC

The term half-life denotes the time needed for the level to fall by half in the phase considered. A word on the IC50: it is the point on the concentration scale where inhibition reaches its midpoint. What is called Cmax is the peak of the concentration-time curve. Broadly, the bioavailability is dose-corrected exposure relative to a reference, in per cent. In general, Kp refers to the ratio of the level in a tissue or fluid to that in plasma or blood. As for `O=C([C@@H]1C[C@H]1c1ccc(C(F)(F)F)cc1)N1CCN(S(=O)(=O)c2cc(-c3nnc[nH]3)cc(C(F)(F)F)c2)CC1`, the half-life in data set [1] is 2 h; in data set [3], 3.8 h; in [16], 8.6 h. The IC50 was 15 µM in data set [2]; 6 µM in [7]; 0.0002 µM in data set [18]; more than 10 µM in data set [20]; 4.7 µM in data set [21]. Further, the Cmax in data set [4] is 210 nM; in [5], 3 nM; in [22], 190 nM. In addition, the Vd in data set [6] is 1.1 L/kg; in [9], 3.8 L/kg; in data set [13] it was 2.5 L/kg. Besides, the bioavailability in data set [8] is 26%; in [10], 31%; in data set [11] it was less than 2%. The minimal effective dose in [12] worked out at 0.3 mg/kg. Besides, in data set [14], the Kp at 4 h was determined as 0.2. In addition, the clearance in data set [15] is 14.6 mL/min/kg; in data set [19], 23.7 mL/min/kg; in [23] it was 1.4 mL/min/kg. Besides, the Activity in [17] is reported as -14 g.
